According to BindingDB's records for doi:10.1021/jm960325j (Universit&#224, 1996):

What follows are molecules tested against Translocator protein (Rattus norvegicus, UniProt P16257) (assay: Binding affinity against peripheral benzodiazepine receptor( PBR).).
Chain of Translocator protein (P16257 whole entry, looked up): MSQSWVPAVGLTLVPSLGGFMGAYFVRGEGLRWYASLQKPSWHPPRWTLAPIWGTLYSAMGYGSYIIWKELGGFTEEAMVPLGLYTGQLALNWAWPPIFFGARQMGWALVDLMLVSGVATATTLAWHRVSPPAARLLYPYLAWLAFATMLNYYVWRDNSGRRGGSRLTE
Procedure, shortened: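 Rat cerebral cortex membranes washed repeatedly at 50000g in 50 mM phosphate pH 7.4, 2.3 mg tissue per sample. Filtration, scintillation counting. IC50 by log-probit analysis over six concentrations in duplicate, means of three experiments. Maximal concentration 1000 nM.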
With `CCCCCCN(CCCCCC)C(=O)Cc1c2[nH]c3ccccc3cc-2c(=O)n1-c1ccc(Cl)cc1` [2-[2-(4-Chloro-phenyl)-1-oxo-2,3-dihydro-1H-pyrrolo[3,4-b]quinolin-3-yl]-N,N-dihexyl-acetamide] the IC50 was > 1000 nM.
With `CCCN(CCC)C(=O)Cc1c2[nH]c3ccccc3cc-2c(=O)n1-c1ccc(Cl)cc1` [2-[2-(4-Chloro-phenyl)-1-oxo-2,3-dihydro-1H-pyrrolo[3,4-b]quinolin-3-yl]-N,N-dipropyl-acetamide] the IC50 was > 1000 nM.
With `CCCN(CCC)C(=O)Cc1c2[nH]cccc-2c(=O)n1-c1ccc(Cl)cc1` [2-[6-(4-Chloro-phenyl)-5-oxo-6,7-dihydro-5H-pyrrolo[3,4-b]pyridin-7-yl]-N,N-dipropyl-acetamide] the IC50 was > 1000 nM.
In the case of `O=c1c2ccc[nH]c-2cn1-c1ccc(Cl)cc1` [6-(4-Chloro-phenyl)-6,7-dihydro-pyrrolo[3,4-b]pyridin-5-one], the IC50 is reported as > 1000 nM.
